≈ marks a conversion by molar mass, not a printed value. Calls of active or inactive are those of the source. No cut-off for these calls is given here.
Experiments:
[1] = test system: Pseudomonas aeruginosa; test: Antibacterial activity against Pseudomonas aeruginosa ATCC 27853 assessed as bacterial growth inhibition incubated for 16 to 18 hrs by CLSI based antibiotic susceptibility testing method; assay type: functional, organism-based; conditions: time 16-18 hrs
Summary of the method: (§1)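 Broth microdilution in cation-adjusted Mueller-Hinton broth. Compounds were tested at […], with levofloxacin as reference and medium-only controls. Plates were incubated at 37 °C for 16-18 h. MIC was the lowest concentration with no visible growth; three independent determinations, each in duplicate.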

[2] = test system: Mycobacteroides chelonae; test: Antimycobacterial activity against Mycobacteroides chelonae ATCC 35752 assessed as bacterial growth inhibition incubated for 72 hrs by resazurin dye based broth microdilution method; assay type: functional, organism-based
Summary of the method: (§2)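 Broth microdilution in Middlebrook 7H9 with 10% ADC-Tween-80 (0.2% glycerol, 0.05% Tween-80), inoculum ~10⁶ cfu/mL. Compounds came from 10 mg/mL DMSO stocks and were tested as two-fold serial dilutions at 37 °C, 7 days for M. tuberculosis H37Rv and 72 h for NTM. Growth was read visually with PrestoBlue resazurin dye; MIC was the lowest concentration preventing growth. Triplicate determinations, each in duplicate.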

[3] = test system: Mycobacterium tuberculosis; test: Antimycobacterial activity against Mycobacterium tuberculosis H37Rv ATCC 27294 assessed as bacterial growth inhibition incubated for 7 days by resazurin dye based broth microdilution method; assay type: functional; conditions: H37Rv ATCC 27294, 168 h, time 7 day; summary of the method: as §2
[4] = test system: Escherichia coli; test: Antibacterial activity against Escherichia coli ATCC 25922 assessed as bacterial growth inhibition incubated for 16 to 18 hrs by CLSI based antibiotic susceptibility testing method; assay type: functional, organism-based; conditions: time 16-18 hrs; summary of the method: as §1
[5] = test system: Acinetobacter baumannii; test: Antibacterial activity against Acinetobacter baumannii BAA 1605 assessed as bacterial growth inhibition incubated for 16 to 18 hrs by CLSI based antibiotic susceptibility testing method; assay type: functional, organism-based; conditions: time 16-18 hrs; summary of the method: as §1
[6] = test system: Mycolicibacterium fortuitum; test: Antimycobacterial activity against Mycobacterium fortuitum ATCC 6841 assessed as bacterial growth inhibition incubated for 72 hrs by resazurin dye based broth microdilution method; assay type: functional, organism-based; summary of the method: as §2
[7] = test system: Mycobacteroides abscessus; test: Antimycobacterial activity against Mycobacterium abscessus ATCC 19977 assessed as bacterial growth inhibition incubated for 72 hrs by resazurin dye based broth microdilution method; assay type: functional, organism-based; summary of the method: as §2
[8] = test system: Staphylococcus aureus; test: Antibacterial activity against Staphylococcus aureus ATCC 29213 assessed as bacterial growth inhibition incubated for 16 to 18 hrs by CLSI based antibiotic susceptibility testing method; assay type: functional; conditions: time 16-18 hrs; summary of the method: as §1
[9] = test system: Klebsiella pneumoniae; test: Antibacterial activity against Klebsiella pneumoniae BAA 1705 assessed as bacterial growth inhibition incubated for 16 to 18 hrs by CLSI based antibiotic susceptibility testing method; assay type: functional, organism-based; conditions: time 16-18 hrs; summary of the method: as §1

Compound	growth inhibition (GI) [1]	growth inhibition (GI) [2]	MIC [3] [µg/mL]	growth inhibition (GI) [4]	growth inhibition (GI) [5]	growth inhibition (GI) [6]	growth inhibition (GI) [7]	MIC [8] [µg/mL]	growth inhibition (GI) [9]
CC(C)NC(=S)N1CCN(CCN2C(=O)c3cccc4cccc(c34)C2=O)CC1	inactive	inactive	> 64	inactive	inactive	inactive	inactive	> 64	inactive
O=C(CN1C(=O)c2cccc3cccc(c23)C1=O)N1CCN(C(=S)Nc2ccccc2)CC1	inactive	inactive	16 (≈ 34.9 µM)	inactive	inactive	inactive	inactive	> 64	inactive
CCN=C(S)N1CCN(CCN2C(=O)c3cccc4cccc(c34)C2=O)CC1	inactive	inactive	64 (≈ 161 µM)	inactive	inactive	inactive	inactive	> 64	inactive
O=C1c2cccc3cccc(c23)C(=O)N1CCN1CCN(C(=S)Nc2cccnc2)CC1	inactive	inactive	> 64	inactive	inactive	inactive	inactive	> 64	inactive
Cc1ccc(NC(=S)N2CCN(C(=O)CN3C(=O)c4cccc5cccc(c45)C3=O)CC2)cc1	inactive	inactive	64 (≈ 135 µM)	inactive	inactive	inactive	inactive	> 64	inactive
O=C(CN1C(=O)c2cccc3cccc(c23)C1=O)NC1CCN(C(=S)NC2CCCC2)CC1	inactive	inactive	> 64	inactive	inactive	inactive	inactive	> 64	inactive
Cc1ccc(NC(=S)N2CCN(CCN3C(=O)c4cccc5cccc(c45)C3=O)CC2)cc1	inactive	inactive	> 64	inactive	inactive	inactive	inactive	> 64	inactive
CCCCCCCNC(=S)N1CCN(CCN2C(=O)c3cccc4cccc(c34)C2=O)CC1	inactive	inactive	64 (≈ 137 µM)	inactive	inactive	inactive	inactive	> 64	inactive
O=C(CN1C(=O)c2cccc3cccc(c23)C1=O)NC1CCN(C(=S)Nc2ccc(Cl)cc2)CC1	inactive	inactive	> 64	inactive	inactive	inactive	inactive	> 64	inactive
O=C(CCN1C(=O)c2cccc3cccc(c23)C1=O)NC1CCN(C(=S)Nc2ccccc2)CC1	inactive	inactive	64 (≈ 132 µM)	inactive	inactive	inactive	inactive	> 64	inactive
CN[C@@H]1[C@H](O[C@H]2[C@H](O[C@H]3[C@H](O)[C@@H](O)[C@H](N=C(N)N)[C@@H](O)[C@@H]3N=C(N)N)O[C@@H](C)[C@]2(O)C=O)O[C@@H](CO)[C@H](O)[C@H]1O [STREPTOMYCIN]		inactive	1 (≈ 1.72 µM)			inactive	inactive		
O=C(CN1C(=O)c2cccc3cccc(c23)C1=O)N1CCN(C(=S)Nc2ccc(Cl)cc2)CC1	inactive	inactive	8 (≈ 16.2 µM)	inactive	inactive	inactive	inactive	> 64	inactive
O=C1c2cccc3cccc(c23)C(=O)N1CCN1CCN(C(=S)Nc2ccc(Cl)cc2)CC1	inactive	inactive	> 64	inactive	inactive	inactive	inactive	> 64	inactive
Cc1ccc(NC(=S)N2CCN(C(=O)CCN3C(=O)c4cccc5cccc(c45)C3=O)CC2)cc1	inactive	inactive	> 64	inactive	inactive	inactive	inactive	> 64	inactive
NNC(=O)c1ccncc1 [ISONIAZID]		inactive	0.03 (≈ 0.219 µM)			inactive	inactive		
CC[C@@H](CO)NCCN[C@@H](CC)CO [ETHAMBUTOL]		inactive	2 (≈ 9.79 µM)			inactive	inactive		
NCC[C@H](O)C(=O)N[C@@H]1C[C@H](N)[C@@H](O[C@H]2O[C@H](CN)[C@@H](O)[C@H](O)[C@H]2O)[C@H](O)[C@H]1O[C@H]1O[C@H](CO)[C@@H](O)[C@H](N)[C@H]1O [AMIKACIN]		inactive	0.5 (≈ 0.854 µM)			inactive	inactive		
CO[C@H]1/C=C/O[C@@]2(C)Oc3c(C)c(O)c4c(O)c(c(/C=N/N5CCN(C)CC5)c(O)c4c3C2=O)NC(=O)/C(C)=C\C=C\[C@H](C)[C@H](O)[C@@H](C)[C@@H](O)[C@@H](C)[C@H](OC(C)=O)[C@@H]1C [RIFAMPIN]		inactive	0.03 (≈ 0.0365 µM)			inactive	inactive		
